NLRP3 yeast inh = NALP3 inhibition in yeast. Yeast reconstituted NLRP3/ASC/caspase-1, beta-gal luminescence, 24 h. 330,000 tested, 0.39% active. inhibition, % at 10 µM;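 active = inhibition of 50% or more; inactive = inhibition below 50%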;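 note: plate controls were induced DMSO wells for no effect and uninduced yeast grown without galactose for full effect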
Arr AP2 block = blocks beta-arrestin peptide binding to AP2 adaptin; inhibition, % at 10 µM; 340,000 tested, 0.31% active; FITC-arrestin peptide / GST-AP2 beads, flow cytometry; AP2 beta2 appendage carries R879A mutation; AID 504490;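 active = inhibition above a set limit, near 3 SD of compounds lacking own fluorescence, cut at about 54% in these data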;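 note: plate controls were DMSO wells for no effect and 5 µM unlabelled arrestin peptide for full effect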
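System: GST-tagged AP2 beta2-adaptin appendage (R879A) on 4 µm glutathione beads / Reagent: FITC-arrestin peptide, 50 nM / Detection: HyperCyt-sampled flow cytometry, FL1 channel, ex 488/em 535 nm / Timing: 12 min plus 1 h, RT / Buffer or medium: PBS plus Tween 20 (0.05%) and BSA (0.1%)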
DSG3 Ab inh = human desmoglein-3 autoantibody binding inhibition | P32926 | DSG3-coupled beads, scFv-anti-DSG3-GFP binding, flow cytometry; active compounds read low | binding (percent of control), % at 10 µM | 310,000 tested, 0.48% active;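 active = binding more than 3 SD below its plate's average and above zero; inconclusive = below that plate limit but binding exactly zero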;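 note: hits lower antibody fragment binding to DSG3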
PolyA inhibitor = inhibitors of polyadenylation in S. cerevisiae | S. cerevisiae SKY197-pL101 polyadenylation reporter, beta-gal luminescence; efflux-impaired pdr1/pdr3 knockout yeast; score 100 = 6 SD above DMSO | activity score, % at 12 µM | 300,000 tested, 0.02% active | AID 1875;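 active = lowest replicate activity score at least 50, where 100 means six control SD above control mean; inconclusive = lowest score under 50 but half or more replicates reach 50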;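 note: yeast exposed to compound for 9 h at 30 °C; higher score means more reporter readthrough which indicates perturbed polyadenylation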
ALR inh = inhibitors of human sulfhydryl oxidase ALR. purified ALR, DTT oxidation, H2O2 HRP-luminol luminescence. inhibition, % (test concentration not listed). 290,000 tested, 3.8% active. AID 485317;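 active = mean replicate inhibition above about 79%, with every replicate also reaching it, limit read from the data; inconclusive = only one of the two criteria met; inactive = mean below limit and not every replicate reaching it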
Target sequence (P55789 whole entry, looked up): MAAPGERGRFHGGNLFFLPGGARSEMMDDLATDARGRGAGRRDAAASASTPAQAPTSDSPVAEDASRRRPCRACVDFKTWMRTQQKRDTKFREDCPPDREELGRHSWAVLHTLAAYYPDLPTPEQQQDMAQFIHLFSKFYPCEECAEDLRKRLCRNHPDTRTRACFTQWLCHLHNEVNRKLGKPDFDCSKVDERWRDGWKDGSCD
NALP1 yeast inh = inhibitors of NALP1 inflammasome in yeast; inhibition, % at 10 µM; 280,000 tested, 0.61% active; AID 2071; S. cerevisiae NALP1/ASC/caspase-1 growth, X-gal OD620, 72 h; in the data active = inhibition mostly above about 24%, no sharp cut-off; inactive = mostly below about 32%
NALP3 confirm = confirmation of NALP3 inhibitors in yeast | inhibition, % at 10 µM | shares compounds with NLRP3 yeast inh | 1,300 tested, 81% active | AID 435006 | yeast expressing human NALP3, luminescence; in the data active = inhibition above about 48%
Casp1 ASC ctr = counter-screen for NALP3 inhibitors: yeast caspase-1-ASC | shares compounds with NLRP3 yeast inh | yeast expressing Caspase-1-ASC, luminescence counter screen | inhibition, % at 10 µM | 1,000 tested, 66% active
NALP3 retest = confirmation retest of NALP3 inhibitors in yeast | shares compounds with NLRP3 yeast inh | yeast expressing human NALP3, luminescence read-out | inhibition, % at 10 µM | 1,000 tested, 53% active
* hit, by the source's call; ? = inconclusive; nt = not tested or not shown; ! = a repeat was not active. Shown are actives, neighbours in structure and some others; about 4.6% of the full set was active somewhere. Cut-off read from the data, not from the text of the source, unless noted: active = inhibition above about 50%; inactive = the rest.

SMILES	NLRP3 yeast inh	Arr AP2 block	DSG3 Ab inh	PolyA inhibitor	ALR inh	NALP1 yeast inh	NALP3 confirm	Casp1 ASC ctr	NALP3 retest
Cc1cccc(NC(=O)Cc2nc(-c3c[nH]c(C(=O)N4CCCC4)c3)cs2)c1	11.3	8.9	102.7	nt	nt	nt	nt	nt	nt
S=C1SCN(Cc2cccnc2)CN1Cc1cccnc1	56.8*	-12.6	nt	-25.9	8.7	69.3*	58.2*	44.2	37.4
Fc1ccc2cc(-c3ccccc3F)ncc2c1	12.2	41.3	101.9	nt	-2.0	nt	nt	nt	nt
c1ccc2c(c1)CCN(c1nc3cc4c(cc3s1)OCO4)C2	55.8*	-1.2	98.8	1.7	19.8	15.1	51.6*	41.5	40.0
O=c1ccn(Cc2ccccc2)c2ccccc12	7.5	7.1	105.0	22.8	nt	1.6	nt	nt	nt
CCc1noc(C)c1C(=O)Nc1nc(-c2cccs2)cs1	55.7*	-2.1	93.2	15.8	0.3	nt	70.7*	62.5*	60.5*
COc1cc(Cl)c(S(=O)(=O)N2CCCC2)cc1Cl	66.4*	20.4	97.9	-15.7	-0.6	0.6	70.1*	nt	nt
CCOc1cc(/C=N/Nc2cc(C)nc(-n3nc(C)cc3C)n2)ccc1O	76.7*	-0.3	100.1	-17.7	-2.2	4.7	54.0*	18.8	35.6
Cn1ncc2c(O/N=C(\N)c3ccc(C(C)(C)C)cc3)ncnc21	54.0*	31.8	104.8	-17.7	-3.7	nt	78.2*	82.0*	66.8*
COc1ccc(-c2cc3nc4n(c(=O)c3s2)CCC4)cc1	53.1*	5.0	101.2	-0.3	-22.5	-1.8	71.6*	34.9	36.3
CCCCc1ccc(NC(=S)NCc2ccc(OC)cc2)cc1	50.3*	nt	101.6	-5.9	0.1	-4.0	72.5*	55.1*	34.9
CCOC(=O)c1ccc2nc3c(cc2c1)CCS3	56.0*	3.1	105.6	-10.6	1.7	-8.4	66.5*	65.7*	46.1
C[C@H](CO)N1C[C@H](C)[C@@H](CN(C)S(=O)(=O)c2cn(C)cn2)Oc2ccc(NC(=O)C3CCCCC3)cc2C1=O	7.0	33.5	87.9	nt	nt	nt	nt	nt	nt
Oc1c(Cl)cc(Cl)cc1CNc1ccccn1	51.7*	-3.5	111.5	-3.8	nt	17.8	67.2*	41.2	39.2
CCN(CC)c1ccc2c(Cl)cc(=O)oc2c1	58.0*	nt	nt	-21.1	12.0	11.7	52.6*	59.3*	44.4
O=C(Nc1cc2ccccc2oc1=O)c1ccccc1	60.0*	1.8	98.2	-14.2	-4.0	11.3	72.5*	51.2*	52.8*
CC(C)Cn1c(=O)c2c(c3ccccc31)OC(C)C(=O)N2 (stereo unspecified)	nt	6.8	94.3	-13.6	nt	2.4	nt	nt	nt
O=C1CS/C(=C/C(=O)c2cccc(Cl)c2)N1	66.0*	-0.4	106.9	27.3	nt	-6.6	72.3*	53.5*	58.9*
COc1ccc(CCNC(=O)CN(C)S(=O)(=O)c2ccc(OC)cc2)cc1	5.5	32.4	107.4	-0.3	nt	4.8	nt	nt	nt
Nc1ncc2c(n1)-c1ccccc1CC2	18.4	10.6	103.8	2.1	-19.4	5.8	nt	nt	nt
CC(=O)Nc1ccc(C2NC(=O)CCC2[N+](=O)[O-])cc1 (stereo unspecified)	4.2	-9.4	101.4	-15.9	-0.9	6.6	nt	nt	nt
O=C(CN1CCCCCCC1)Nc1cc(Cl)cc(Cl)c1	51.0*	-6.7	102.1	-8.7	28.4	8.7	23.3	nt	nt
Cc1ccccc1Nc1c(-c2cccnc2)nc2ccc(Br)cn12	18.7	-3.1	92.7	0.0	65.6	3.9	nt	nt	nt
Cc1csc(NC(=O)CSc2nc(C)cs2)n1	12.4	4.9	100.2	16.6	-68.4	30.1	nt	nt	nt
O=C(Nc1ccccn1)Nc1ccccc1Cl	66.4*	9.9	111.0	-4.1	-0.4	19.0	72.3*	61.0*	44.0
SMILES	NLRP3 yeast inh	Arr AP2 block	DSG3 Ab inh	PolyA inhibitor	ALR inh	NALP1 yeast inh	NALP3 confirm	Casp1 ASC ctr	NALP3 retest
O=c1cnn(-c2ccccc2)c(-c2ccccc2)c1	56.1*	1.7	101.8	17.9	-1.8	1.6	78.6*	58.5*	56.1*
CC1(C)CC(=O)C=C(c2ccc(-c3ccc(OC(F)(F)F)cc3)cc2)C1=O	nt	nt	99.5	nt	nt	nt	nt	nt	nt
Oc1ccc(Oc2ccc(Oc3ccc(O)cc3)cc2)cc1	79.3*	18.4	90.5	-0.7	2.3	37.8*	83.3*	92.6*	84.5*
CN(C)c1ccc(-n2cccc2/C=C/[N+](=O)[O-])cc1	60.7*	8.7	96.3	1.3	70.0	-2.6	65.4*	nt	nt
COc1ccc(-c2csc3ncnc(N4CCN(S(=O)(=O)c5cccs5)CC4)c23)cc1	19.1	-18.2	100.6	-13.9	-7.4	nt	nt	nt	nt
CN1CCc2cccc3c2[C@H]1Cc1ccc(O)c(O)c1-3	51.5*!	16.7	113.3	1.0	98.7*	100.6*	58.7*	24.4	28.5
COc1ccc(CCNC(=O)c2ccccc2C(=O)NCCc2ccc(OC)cc2)cc1	-4.0	-14.1	108.3	-14.7	-5.7	nt	nt	nt	nt
CC(=O)[C@H]1[C@H]([C@H](O)[C@H](O)CO)O[C@](O)(C(=O)O)C[C@@H]1O	13.0	2.0	nt	nt	2.5	nt	nt	nt	nt
CC1(C)Cc2cccc(OCC(=O)OCC(=O)Nc3ccc(S(N)(=O)=O)cc3)c2O1	nt	nt	103.6	nt	nt	nt	nt	nt	nt
Cc1ccc(C)c(NC(=O)c2cnn(-c3ccccc3)c2C)c1	55.1*	3.0	115.2	-5.2	nt	33.3	65.6*	44.9	44.7
Cc1ccc(-c2csc(=S)[nH]2)cc1	5.7	21.0	98.9	29.9	63.6	-3.6	nt	nt	nt
COc1ccc(CCC(C)NC(=O)Cc2ccc(OC)c(OC)c2)c(OC)c1 (stereo unspecified)	-1.4	30.2	101.1	6.1	nt	15.9	nt	nt	nt
CCN(CC)S(=O)(=O)c1ccc(N2CCOCC2)c(NC(=O)c2cc3ccccc3o2)c1	nt	nt	103.9	nt	nt	nt	nt	nt	nt
COc1ccc(-n2cc(-c3ccccc3)c3c(=O)[nH]cnc32)cc1	-104.5	13.2	120.1	-2.0	-3.5	15.3	-16.6	nt	nt
O=C(NN1CCCCCC1)c1ccccc1F	nt	-5.7	113.5	nt	nt	nt	nt	nt	nt
COC(=O)COc1ccc(C(C2C(=O)CC(C)(C)CC2=O)C2C(=O)CC(C)(C)CC2=O)cc1	-6.8	8.1	101.1	10.0	nt	13.7	nt	nt	nt
CC(C)NC(=S)N/N=C/c1sc(N2CCCCC2)nc1-c1cccs1	1.8	-2.1	108.9	-9.2	nt	nt	nt	nt	nt

High-throughput results deposited in PubChem by several laboratories.
